Data from BindingDB's records for doi:10.1021/jm00189a004 (1979).

Target: Indolethylamine N-methyltransferase (Oryctolagus cuniculus, UniProt O97972)
Assay: Inhibition of New Zealand white rabbit lung INMT using N-methyltryptamine as substrate after 60 to 90 mins by liquid scintillation counting in presence of S-methyl-[14C]adenosylmethionine
Method in brief: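 Enzyme from male rabbit lung: homogenate in 0.15 M KCl with 10^-4 M DTT and EDTA, 50 000 g supernatant, 40-60% ammonium sulfate fraction dialysed (some runs further Sephadex G-150 purified). Incubation in potassium phosphate pH 7.9 with N-methyltryptamine and S-[methyl-14C]adenosylmethionine, test compound in water or 5% DMSO, 37 °C. Stopped with borate pH 10; 14C-DMT extracted into isoamyl alcohol.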

Chain of Indolethylamine N-methyltransferase (O97972 whole entry): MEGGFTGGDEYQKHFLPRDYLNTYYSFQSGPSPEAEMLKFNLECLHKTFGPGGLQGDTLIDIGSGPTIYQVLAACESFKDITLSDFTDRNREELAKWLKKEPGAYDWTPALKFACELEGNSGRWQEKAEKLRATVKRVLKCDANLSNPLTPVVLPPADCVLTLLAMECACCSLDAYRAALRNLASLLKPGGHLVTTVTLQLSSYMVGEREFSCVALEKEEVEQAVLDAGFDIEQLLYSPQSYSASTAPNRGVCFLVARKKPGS

Compound: C1CN=C2CCCN2C1
- IC50: 38.7 µM
